This note sets out measurements from ChEMBL document CHEMBL4145497, “Discovery of 2-aminothiazolyl berberine derivatives as effectively antibacterial agents toward clinically drug-resistant Gram-negative Acinetobacter baumanii” (Eur J Med Chem, 2018).

A value given as a limit tells only on which side of the number the result lay.

For data set [1], the system named is Staphylococcus aureus. Kind of data set: Antibacterial activity against Staphylococcus aureus ATCC 25923 after 18 to 24 hrs by CLSI two fold serial dilution method. The data set is classed as functional.
In data set [2] the test system is Staphylococcus aureus. Put plainly: Antibacterial activity against methicillin-resistant Staphylococcus aureus N315 after 18 to 24 hrs by CLSI two fold serial dilution method. The data set is classed as functional.
Data set [3] relates to Bacillus subtilis. Kind of data set: Antibacterial activity against Bacillus subtilis ATCC 21216 after 18 to 24 hrs by CLSI two fold serial dilution method. The data set is classed as functional.
For data set [4], the system named is Micrococcus luteus. Kind of data set: Antibacterial activity against Micrococcus luteus ATCC 4698 after 18 to 24 hrs by CLSI two fold serial dilution method. The data set is classed as functional.
Data set [5] relates to Enterococcus faecalis. Kind of data set: Antibacterial activity against drug-resistant Enterococcus faecalis after 18 to 24 hrs by CLSI two fold serial dilution method. It counts as functional.
Data set [6] concerns Escherichia coli. Kind of data set: Antibacterial activity against Escherichia coli DH52 after 18 to 24 hrs by CLSI two fold serial dilution method. The data set is classed as functional.
Data set [7] relates to Escherichia coli. Kind of data set: Antibacterial activity against drug-resistant Escherichia coli after 18 to 24 hrs by CLSI two fold serial dilution method. It counts as functional.
Data set [8] has as its system Pseudomonas aeruginosa. Put plainly: Antibacterial activity against Pseudomonas aeruginosa ATCC 27853 after 18 to 24 hrs by CLSI two fold serial dilution method. The data set is classed as functional.
Data set [9] relates to Pseudomonas aeruginosa. Put plainly: Antibacterial activity against drug-resistant Pseudomonas aeruginosa after 18 to 24 hrs by CLSI two fold serial dilution method. It counts as functional.
The test system of data set [10] is Klebsiella pneumoniae. Kind of data set: Antibacterial activity against drug-resistant Klebsiella pneumoniae after 18 to 24 hrs by CLSI two fold serial dilution method. The data set is classed as functional.
Data set [11] has as its system Acinetobacter baumannii. Kind of data set: Antibacterial activity against drug-resistant Acinetobacter baumannii after 18 to 24 hrs by CLSI two fold serial dilution method. The data set is classed as functional.
Data set [12] can be described thus: Aqueous solubility of the compound in phosphate buffer at pH 7.4 after 3 hrs by UV detection assay. The data set is classed as physicochemical. An outline of the steps:
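Water solubility measured at physiological pH, with berberine as the control.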

Data set [13] can be described thus: Oral bioavailability in ICR mouse at 10.4 to 83.2 mg/kg after 60 mins by HPLC method. The data set is classed as ADME, organism-based. Conditions: in vivo.

The MIC is the lowest concentration found to suppress growth. One may read the solubility as the dissolved amount per volume that the medium holds. A low value points to little dissolved substance. Usually bioavailability stands for the share of a dose that reaches the circulation, judged against a reference dose that is usually intravenous. A higher bioavailability goes with much systemic uptake. Take `COc1ccc2cc3[n+](cc2c1OC)CCc1cc2c(cc1-3)OCO2` [BERBERINE]: the minimum inhibitory concentration (MIC) in [1] was 340 µM; in data set [2] it was 1380 µM; in [3], 690 to 1380 µM; in data set [4], 690 to 1380 µM; in data set [5] it was 1380 µM; in data set [6], 690 to 1380 µM. The MIC is 1380 µM in [7]; 690 µM in data set [8]; 1380 µM in [9]; 1380 µM in [10]; 1380 µM in data set [11]. Further, in [12], the solubility at 3 h is 86 µg/mL. Also, the bioavailability in [13] is below 1%.
